Experiments:
[1] = molecular target: Cathepsin B (Bos taurus, UniProt P07688); test: Inhibition of alpha-keto esters towards cathepsin B at pH 5.2
In short: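 Bovine cathepsin B in 20 mM sodium acetate pH 5.2, 0.5 mM dithiothreitol, 2% DMSO. Substrate Bz-Phe-Val-Arg-p-nitroanilide; p-nitroaniline release followed at 405 nm. Ki reported.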

[2] = molecular target: Calpain 1 (Homo sapiens, UniProt P07384); test: Inhibitory activity of alpha-keto esters towards calpain 1 at pH 8.0.; type: protein-complex assay
In short: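 Calpain I purified from human erythrocytes; calpain II from rabbit muscle. Buffer: 25 mM Tris pH 8.0, 1 mM β-mercaptoethanol, 10 mM CaCl2, up to 5% DMSO. Substrate: Suc-Leu-Tyr-AMC at 1–3 mM, 70 nM final enzyme, started with enzyme. AMC fluorescence read at ex 380 / em 460 nm. Initial rates taken at 30–60 s at room temperature, with five or more inhibitor levels and two substrate levels. Ki from Dixon plots, triplicates.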

[3] = molecular target: T1, Papain (Carica papaya, UniProt P00784); test: Inhibitory activity of alpha-ketoesters towards papain at pH 6.0
T1 sequence (P00784 whole entry): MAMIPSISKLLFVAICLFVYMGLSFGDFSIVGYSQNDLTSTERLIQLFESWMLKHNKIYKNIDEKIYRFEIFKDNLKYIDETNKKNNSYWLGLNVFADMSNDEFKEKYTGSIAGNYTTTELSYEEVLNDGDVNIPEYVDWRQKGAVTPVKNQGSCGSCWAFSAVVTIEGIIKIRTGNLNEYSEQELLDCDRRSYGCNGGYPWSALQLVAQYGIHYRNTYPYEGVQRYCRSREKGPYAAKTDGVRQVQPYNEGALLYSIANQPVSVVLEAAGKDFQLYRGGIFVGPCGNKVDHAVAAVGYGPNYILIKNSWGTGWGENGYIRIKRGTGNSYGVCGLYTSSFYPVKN
In short: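 Papain in 100 mM K3PO4, 1 mM EDTA, 2.5 mM cysteine, pH 6.0, 2% DMSO. Substrate Bz-Arg-p-nitroanilide; p-nitroaniline release read at 405 nm. Ki reported.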

[4] = species: Rattus norvegicus; test: Inhibitory potency against rat platelet membrane permeability at pH 7.35; type: functional
In short: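 Rat platelets from cardiac-puncture blood (citrate-EDTA), gel-filtered in HEPES-Tyrode's pH 7.35, at 10^7/mL. Preincubated 5 min at room temperature with inhibitor from DMSO stocks (2% DMSO), then given 1 μM A23187 plus 2 mM Ca for 5 min. Pellets run on SDS-PAGE and western blotted for spectrin. Densitometry of the 150/155-kDa breakdown doublet gives IC50.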

Chain of Calpain 1 (P04632 whole entry): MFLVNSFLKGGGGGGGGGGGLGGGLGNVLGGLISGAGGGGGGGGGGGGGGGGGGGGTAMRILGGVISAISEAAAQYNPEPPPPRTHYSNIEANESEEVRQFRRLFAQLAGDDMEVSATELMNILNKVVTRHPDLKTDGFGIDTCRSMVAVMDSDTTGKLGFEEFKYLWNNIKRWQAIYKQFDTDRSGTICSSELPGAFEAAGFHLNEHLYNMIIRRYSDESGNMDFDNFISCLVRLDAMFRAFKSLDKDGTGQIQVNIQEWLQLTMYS
Chain of Calpain 1 (P07384 whole entry): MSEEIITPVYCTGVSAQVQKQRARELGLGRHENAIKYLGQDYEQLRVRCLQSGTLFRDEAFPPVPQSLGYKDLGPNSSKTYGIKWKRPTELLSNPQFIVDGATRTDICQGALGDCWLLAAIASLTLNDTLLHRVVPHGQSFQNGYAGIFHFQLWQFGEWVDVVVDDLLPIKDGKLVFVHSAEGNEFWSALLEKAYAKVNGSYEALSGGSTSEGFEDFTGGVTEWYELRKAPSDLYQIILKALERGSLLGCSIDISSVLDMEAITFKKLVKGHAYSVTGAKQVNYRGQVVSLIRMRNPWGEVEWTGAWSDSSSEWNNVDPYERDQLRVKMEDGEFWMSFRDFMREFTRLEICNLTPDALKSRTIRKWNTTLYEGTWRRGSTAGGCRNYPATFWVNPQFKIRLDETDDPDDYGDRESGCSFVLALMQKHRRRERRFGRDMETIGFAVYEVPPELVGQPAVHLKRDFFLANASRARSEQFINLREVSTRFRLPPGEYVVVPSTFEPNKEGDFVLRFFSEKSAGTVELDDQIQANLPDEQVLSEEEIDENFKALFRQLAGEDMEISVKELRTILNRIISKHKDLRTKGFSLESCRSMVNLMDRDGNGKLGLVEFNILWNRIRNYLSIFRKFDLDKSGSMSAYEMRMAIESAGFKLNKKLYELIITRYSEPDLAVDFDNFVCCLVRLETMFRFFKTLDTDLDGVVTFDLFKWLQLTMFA

Ki [1] [µM]	Ki [2] [µM]	Ki [3] [µM]	IC50 [4] [µM]	SMILES
7.5				CCOC(=O)C(=O)C(CC)NC(=O)C(CC(C)C)NC(=O)CCCCc1ccccc1 (configuration not stated)
4	9.5	40	100	CCC(NC(=O)C(CC(C)C)NC(=O)OCc1ccccc1)C(=O)C(=O)OCc1ccccc1 (configuration not stated)
1.2	0.32			CCC(NC(=O)C(CC(C)C)NC(=O)OCc1ccccc1)C(=O)C(=O)NCCCCc1ccccc1 (configuration not stated)
4	4		28	CCC(NC(=O)C(CC(C)C)NC(=O)OCc1ccccc1)C(=O)C(=O)NCC(C)C (configuration not stated)
19				CCOC(=O)C(=O)C(CC)NC(=O)C(CC(C)C)NS(=O)(=O)c1ccc2ccccc2c1 (configuration not stated)
5				CCCCCCCCCCNC(=O)C(=O)C(CC)NC(=O)C(CC(C)C)NC(=O)OCc1ccccc1 (configuration not stated)
	0.32		27	CCC(NC(=O)C(CC(C)C)NC(=O)OCc1ccccc1)C(=O)C(=O)NCC(C)c1ccccc1 (configuration not stated)
0.4			> 300	CCOC(=O)C(=O)C(CC)NC(=O)C(CC(C)C)NC(=O)OCC(C)C (configuration not stated)
20	7	190	150	CCCCC(NC(=O)C(CC(C)C)NC(=O)OCc1ccccc1)C(=O)C(=O)OCC (configuration not stated)
14	0.096			CCCCCCCNC(=O)C(=O)C(CC)NC(=O)C(CC(C)C)NC(=O)OCc1ccccc1 (configuration not stated)
0.5	2			CCC(C)NC(=O)C(=O)C(CC)NC(=O)C(CC(C)C)NC(=O)OCc1ccccc1 (configuration not stated)
3	15		31	CCCNC(=O)C(=O)C(Cc1ccccc1)NC(=O)C(CC(C)C)NC(=O)OCc1ccccc1 (configuration not stated)
> 100				COC(=O)C(=O)C(Cc1ccccc1)NC(=O)C(CC(C)C)NC(=O)OCc1ccccc1 (configuration not stated)
32	1			CC(C)CC(NC(=O)OCc1ccccc1)C(=O)NC(Cc1ccccc1)C(=O)C(N)=O (configuration not stated)
8			70	CCCNC(=O)C(=O)C(CC)NC(=O)C(CC(C)C)NC(=O)OCc1ccccc1 (configuration not stated)
3.3	0.21		40	CCCC(NC(=O)C(CC(C)C)NC(=O)OCc1ccccc1)C(=O)C(=O)NCC (configuration not stated)
4.5	0.0085	7	100	CC(C)CC(NC(=O)OCc1ccccc1)C(=O)NC(Cc1ccccc1)C(=O)C(=O)O (configuration not stated)
	76			CCN(CC)C(=O)C(=O)C(Cc1ccccc1)NC(=O)C(CC(C)C)NC(=O)OCc1ccccc1 (configuration not stated)
50	< 4	150		CCOC(=O)C(=O)C(Cc1ccc(Cl)cc1)NC(=O)C(CC(C)C)NC(=O)OCc1ccccc1 (configuration not stated)

Ki [1] [µM]	Ki [2] [µM]	Ki [3] [µM]	IC50 [4] [µM]	SMILES
55	1	140		CCOC(=O)C(=O)C(CCSC)NC(=O)C(CC(C)C)NC(=O)OCc1ccccc1 (configuration not stated)
1.3	0.2	38	50	CCC(NC(=O)C(CC(C)C)NC(=O)OCc1ccccc1)C(=O)C(=O)NCCc1ccccc1 (configuration not stated)
15	5	15		CCCCOC(=O)C(=O)C(Cc1ccccc1)NC(=O)C(CC(C)C)NC(=O)OCc1ccccc1 (configuration not stated)
17			280	CCC(NC(=O)C(CC(C)C)NC(=O)OCc1ccccc1)C(=O)C(=O)OC (configuration not stated)
	0.1		> 100	CCOC(=O)C(=O)C(CC)NC(=O)C(CC(C)C)NC(=O)C(c1ccccc1)c1ccccc1 (configuration not stated)
23	40		20	CCOC(=O)C(=O)C(CC)NC(=O)C(CC(C)C)NC(=O)CCc1ccccc1 (configuration not stated)
	0.069			CCCC(NC(=O)C(CC(C)C)NC(=O)OCc1ccccc1)C(=O)C(N)=O (configuration not stated)
	0.68		66	CCC(NC(=O)C(CC(C)C)NC(=O)OCc1ccccc1)C(=O)C(=O)NCC1CCCCC1 (configuration not stated)
25	1.4	150	100	CCCC(NC(=O)C(CC(C)C)NC(=O)OCc1ccccc1)C(=O)C(=O)OCC (configuration not stated)
30	4.5	220	300	CCOC(=O)C(=O)C(CC)NC(=O)C(CC(C)C)NC(=O)OCc1ccccc1 (configuration not stated)
1.3	0.2	38	50	CCC(NC(=O)C(CC(C)C)NC(=O)OCc1ccccc1)C(=O)C(=O)NCc1ccccc1 (configuration not stated)
23			20	CCOC(=O)C(=O)C(CC)NC(=O)C(CC(C)C)NC(=O)CCCc1ccccc1 (configuration not stated)
1.5	0.075	13.5	100	CCC(NC(=O)C(CC(C)C)NC(=O)OCc1ccccc1)C(=O)C(=O)O (configuration not stated)
0.2	0.8		100	CCC(NC(=O)C(CC(C)C)NC(=O)OCc1ccccc1)C(=O)C(=O)NCCCc1ccccc1 (configuration not stated)
22	1.8		40	CCC(=O)C(=O)[C@H](CC)NC(=O)[C@H](CC(C)C)NC(=O)[C@H](CC(C)C)NC(=O)OCc1ccccc1
42	1.4	15		CCOC(=O)C(=O)[C@H](Cc1ccccc1)NC(=O)[C@H](CC(C)C)NC(=O)[C@H](CC(C)C)NC(=O)OCc1ccccc1
69	33		30	CCOC(=O)C(=O)[C@H](CC)NC(=O)[C@H](CC(C)C)NC(=O)[C@H](CC(C)C)NS(=O)(=O)c1ccc(C)cc1
25	16		100	CCOC(=O)C(=O)[C@H](CC)NC(=O)[C@H](CC(C)C)NC(=O)[C@H](CC(C)C)NS(=O)(=O)c1ccc2ccccc2c1
	1.3		78	CCOC(=O)C(=O)[C@H](CC)NC(=O)[C@H](CC(C)C)NC(=O)[C@H](CC(C)C)NC(=O)c1ccc2ccccc2c1

Ki [1] [µM]	Ki [2] [µM]	Ki [3] [µM]	IC50 [4] [µM]	SMILES
45	3.4	45		CC(C)CC(NC(=O)OCc1ccccc1)C(=O)NC(Cc1ccccc1)C(=O)C(=O)OCc1ccccc1 (configuration not stated)
2.4	0.25	93	100	CCNC(=O)C(=O)C(CC)NC(=O)C(CC(C)C)NC(=O)OCc1ccccc1 (configuration not stated)
2.6	0.32		200	CCCCCCCCNC(=O)C(=O)C(CC)NC(=O)C(CC(C)C)NC(=O)OCc1ccccc1 (configuration not stated)
3.4	0.28	190	89	CCC(NC(=O)C(CC(C)C)NC(=O)OCc1ccccc1)C(=O)C(N)=O (configuration not stated)
3	0.16			CCC(NC(=O)C(CC(C)C)NC(=O)OCc1ccccc1)C(=O)C(=O)NCC(c1ccccc1)c1ccccc1 (configuration not stated)
270				CCC(NC(=O)C(CC(C)C)NC(=O)OCc1ccccc1)C(=O)C(=O)N(CC)CC (configuration not stated)
150	0.12			CCCCCCCCCNC(=O)C(=O)C(CC)NC(=O)C(CC(C)C)NC(=O)OCc1ccccc1 (configuration not stated)
14	20		22	CCOC(=O)C(=O)C(CC)NC(=O)C(CC(C)C)NC(=O)C(CC)Oc1ccccc1 (configuration not stated)
9.3	0.052	100	100	CC(C)CC(NC(=O)OCc1ccccc1)C(=O)NC(Cc1ccccc1)C(=O)C(=O)NCCc1ccccc1 (configuration not stated)
24				CCOC(=O)C(=O)C(CC)NC(=O)C(CC(C)C)NC(=O)CCC(C)Cc1ccccc1 (configuration not stated)
4	1.8	10	28	CCCCOC(=O)C(=O)C(CC)NC(=O)C(CC(C)C)NC(=O)OCc1ccccc1 (configuration not stated)
> 400				CCC(NC(=O)C(CC(C)C)NC(=O)OCc1ccccc1)C(=O)C(=O)N(CC)Cc1ccccc1 (configuration not stated)
340	1.8	75	200	CCOC(=O)C(=O)C(Cc1ccccc1)NC(=O)C(CC(C)C)NC(=O)OCc1ccccc1 (configuration not stated)
4.6			> 300	CC(C)CC(NC(=O)OCc1ccccc1)C(=O)NC(Cc1ccccc1)C(=O)C(=O)NCc1ccccc1 (configuration not stated)
6	0.2	45	22	CCNC(=O)C(=O)C(Cc1ccccc1)NC(=O)C(CC(C)C)NC(=O)OCc1ccccc1 (configuration not stated)
31	> 5			CCC(NC(=O)C(CC(C)C)NC(=O)OCc1ccccc1)C(=O)C(=O)N(Cc1ccccc1)Cc1ccccc1 (configuration not stated)
3	0.5		38	CCCCNC(=O)C(=O)C(Cc1ccccc1)NC(=O)C(CC(C)C)NC(=O)OCc1ccccc1 (configuration not stated)
4	0.08		22	CC(C)CNC(=O)C(=O)C(Cc1ccccc1)NC(=O)C(CC(C)C)NC(=O)OCc1ccccc1 (configuration not stated)
13	0.2	93	35	CCCCNC(=O)C(=O)C(CC)NC(=O)C(CC(C)C)NC(=O)OCc1ccccc1 (configuration not stated)

Reference: ChEMBL document CHEMBL1126888, “Peptide alpha-keto ester, alpha-keto amide, and alpha-keto acid inhibitors of calpains and other cysteine proteases” (J Med Chem, 1993)
